Active and inactive are the calls of the source. The calls are words filed in the database; no cut-off is given here.
Experiments:
Brain [1] = experiment: Drug uptake in rat brain after 25 mins; type: ADME, tissue-based; details: in vivo
In short: (§1)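 Naïve rats under isoflurane anaesthesia (1.5–2% maintenance), warmed to about 38 °C, with femoral artery and vein catheters. Baseline dynamic PET, whole-brain TACs expressed as SUV. Arterial blood sampled frequently and gamma-counted.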

Brain [2] = experiment: Drug uptake in rat brain at 15 mg/kg, iv after 60 mins post-radiotracer administration; type: ADME, organism-based; set-up: dose 15 mg/kg, route intravenous; details: in vivo, 1 h
Brain [3] = experiment: Drug uptake in rat brain at 5 mg/kg, iv after 60 mins post-radiotracer administration; type: ADME, organism-based; set-up: dose 5 mg/kg, route intravenous; details: in vivo, 1 h
[4] = target: T1, Broad substrate specificity ATP-binding cassette transporter ABCG2 (Homo sapiens, UniProt Q9UNQ0); experiment: Inhibition of BCRP
T1 sequence (Q9UNQ0 whole entry): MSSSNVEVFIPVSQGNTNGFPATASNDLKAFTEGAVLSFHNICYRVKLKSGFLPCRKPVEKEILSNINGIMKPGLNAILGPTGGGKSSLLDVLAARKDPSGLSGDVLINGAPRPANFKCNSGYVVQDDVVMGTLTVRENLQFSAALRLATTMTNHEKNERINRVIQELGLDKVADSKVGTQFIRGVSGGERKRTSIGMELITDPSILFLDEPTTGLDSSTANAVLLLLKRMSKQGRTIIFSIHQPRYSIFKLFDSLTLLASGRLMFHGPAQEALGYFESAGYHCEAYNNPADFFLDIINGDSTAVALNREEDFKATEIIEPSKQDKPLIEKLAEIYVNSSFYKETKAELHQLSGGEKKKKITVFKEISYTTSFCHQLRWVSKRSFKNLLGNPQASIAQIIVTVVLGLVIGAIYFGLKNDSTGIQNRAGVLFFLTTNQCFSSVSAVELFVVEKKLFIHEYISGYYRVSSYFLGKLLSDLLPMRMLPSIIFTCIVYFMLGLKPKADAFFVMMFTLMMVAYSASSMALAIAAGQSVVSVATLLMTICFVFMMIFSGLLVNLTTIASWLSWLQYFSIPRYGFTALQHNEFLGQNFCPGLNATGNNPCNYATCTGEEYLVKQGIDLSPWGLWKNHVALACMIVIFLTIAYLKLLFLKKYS

[5] = Inhibition of MRP
Brain [6] = experiment: Biodistribution in mouse brain; type: ADME, organism-based; details: in vivo
In short: (§2)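 Mice (wild-type, Mdr1a/b(−/−), Bcrp1(−/−), Mdr1a/b(−/−)Bcrp1(−/−); n = 3 per type) under isoflurane anaesthesia, warmed to about 38 °C. Whole-brain SUV taken at 25 min. Brain-to-blood ratio = individual brain SUV ÷ mean whole-blood SUV from separate groups, with blood drawn retro-orbitally at 25 min and gamma-counted.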

Brain [7] = experiment: Drug uptake in rat brain after 0.5 to 1.3 mins; type: ADME, tissue-based; details: in vivo; in short: as §1
[8] = Ratio of drug level from brain to blood in MDR1a/b deficient FVB mouse; type: ADME, tissue-based; details: brain and blood; in short: as §2
[9] = Ratio of drug level from brain to blood in BCRP1 deficient FVB mouse; type: ADME, tissue-based; details: brain and blood
In short: (§3)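 Single 60-min dynamic PET scan, whole brain outlined, SUV read at 25 min. Venous blood drawn retro-orbitally at 25 min in separate groups, gamma-counted and decay-corrected. Brain SUV of each animal divided by mean blood SUV of that group.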

[10] = Ratio of drug level from brain to blood in MDR1a/b and BCRP1 deficient FVB mouse; type: ADME, tissue-based; in short: as §2
[11] = Ratio of drug level from brain to blood in wild type FVB mouse; type: ADME, tissue-based; details: brain and blood; in short: as §3
Brain [12] = experiment: Decrease in binding in BCRP1 deficient FVB mouse brain; details: in vitro
Brain [13] = experiment: Decrease in binding in MDR1a/b deficient FVB mouse brain; details: in vitro
Brain [14] = experiment: Decrease in binding in MDR1a/b and BCRP1 deficient FVB mouse brain; details: in vitro

## COc1cc2c(cc1OC)CN(CCc1ccc(NC(=O)c3cccc4c(=O)c5cccc(OC)c5[nH]c34)cc1)CC2 [ELACRIDAR]
Brain [1]
  SUV: 0.19
Brain [2]
  SUV: 0.43
Brain [3]
  SUV: 0.71

## COc1cc2c(cc1OC)CN(CCc1ccc(NC(=O)c3cc(OC)c(OC)cc3NC(=O)c3cnc4ccccc4c3)cc1)CC2 [TARIQUIDAR]
[4]
  inhibition (INH): Active
[5]
  inhibition: Active
Brain [6]
  Activity: 24%

## COc1cc2c(cc1OC)CN(CCc1ccc(NC(=O)c3cc(O[11CH3])c(OC)cc3NC(=O)c3cnc4ccccc4c3)cc1)CC2 [[11C]TARIQUIDAR]
Brain [7]
  SUV: 0.71
[8]
  Kp: 3.4
[9]
  Kp: 1.8
[10]
  Kp: 14.5
[11]
  Kp: 1
Brain [12]
  % decrease in binding: 41%
Brain [13]
  % decrease in binding: 49%
Brain [14]
  % decrease in binding: 46%
